Six molecules from ChEMBL document CHEMBL1141198, “Design and synthesis of tri-ring P3 benzamide-containing aminonitriles as potent, selective, orally effective inhibitors of cathepsin K” (J Med Chem, 2005) can be followed below.

One data set deals with Cathepsin B (Homo sapiens, UniProt P07858). Briefly: Inhibitory constant against human cathepsin B using Boc-Leu-Lys-Arg-AMC substrate. The conditions noted are these: read-out: Ki app.
A further data set has as its target Procathepsin L (Homo sapiens, UniProt P07711). Put plainly: Inhibitory constant against human cathepsin L using Z-Phe-Arg-AMC substrate. To be noted: read-out: Ki app. In a few lines: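 Recombinant human cathepsin L at 500 pM in 50 mM MES pH 5.5, 2.5 mM DTT, 2.5 mM EDTA, 10% DMSO. Enzyme preincubated with inhibitor (8 concentrations) 30 min at 21–24 °C. Reaction started with 10 μM Z-Phe-Arg-AMC; AMC fluorescence (ex 355/em 460 nm) over first ~5 min. Ki(app) fitted with Morrison tight-binding model.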

The target of another data set is Cathepsin S (Homo sapiens, UniProt P25774). Put plainly: Inhibitory constant against human cathepsin S using Z-Val-Val-Arg-AMC substrate. To be noted: read-out: Ki app. A digest of the protocol:
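Recombinant human cathepsin S at 500 pM in 50 mM MES pH 6.5, 2.5 mM β-mercaptoethanol, 2.5 mM EDTA, 100 mM NaCl, 0.001% BSA, 10% DMSO. 30 min enzyme–inhibitor preincubation at 21–24 °C, 8 inhibitor concentrations. Started with 60 μM Z-Val-Val-Arg-AMC; initial rates by AMC fluorescence (ex 355/em 460). Ki(app) by Morrison tight-binding fit.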

For a further data set, the system named is Osteoclast. Briefly: In vitro bone resorption in isolated rabbit osteoclasts. It counts as functional, cell-based. To be noted: Oryctolagus cuniculus. A digest of the protocol: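 Bovine bone degraded by isolated rabbit osteoclasts; collagen degradation read by ELISA. 8-point dose–response curves; IC50 derived.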
Data set [1] in a line: Plasma clearance in rat administered with 0.5 mg/kg, iv. It counts as ADME, organism-based. More on the design: dose 0.5 mg/kg, route intravenous. In a few lines:
(§1)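 Rats, three per study, cassette iv dosing of up to four compounds. Formulation DMSO (<20%), PEG 400 (<20%) and water at 0.5 mg/mL per compound, given at 1 mL/kg for 0.5 mg/kg per compound.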

The nature of data set [2]: Volume of distribution in rat administered with 0.5 mg/kg, iv. It counts as ADME, organism-based. More on the design: dose 0.5 mg/kg, route intravenous. The conditions noted are these: in vivo, read-out: Vss. A digest of the protocol:
as §1

Data set [3] concerns Rattus norvegicus. Put plainly: Mean residence time in rat administered with 0.5 mg/kg, iv. Format: functional, organism-based. More on the design: dose 0.5 mg/kg. In a few lines: as §1
For data set [4], the system named is Rattus norvegicus. Put plainly: Terminal half-life in rat administered with 0.5 mg/kg, iv. It counts as functional, organism-based. Also on record: dose 0.5 mg/kg. In a few lines: as §1
The nature of data set [5]: Maximum concentration in rat administered with 0.5 mg/kg, iv. Format: ADME, organism-based. More on the design: dose 0.5 mg/kg, route intravenous. The conditions noted are these: in vivo.
Data set [6] has as its system Rattus norvegicus. Put plainly: Oral bioavailability in rat. Format: functional, organism-based. In a few lines:
(§2)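 Single-compound rat PK: 0.5 mg/kg iv and 10 mg/kg oral. Bioavailability from oral versus iv exposure.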

Data set [7] has as its system Rattus norvegicus. Put plainly: Terminal half-life in rat administered with 10 mg/kg, po. It counts as functional, organism-based. More on the design: dose 10 mg/kg. In a few lines:
as §2

Data set [8] relates to Rattus norvegicus. Put plainly: Time of peak concentration post-dose in rat administered with 10 mg/kg, po. Also on record: dose 10 mg/kg. It counts as functional, organism-based. A digest of the protocol:
as §2

The target of data set [9] is Cathepsin K (Homo sapiens) (UniProt P43235). Briefly: Inhibitory constant against human cathepsin K using Z-Phe-Arg-AMC substrate. The conditions noted are these: read-out: Ki app.
Data set [10] can be described thus: Maximum concentration in rat administered with 10 mg/kg, po. Format: ADME, organism-based. More on the design: dose 10 mg/kg, route oral. The conditions noted are these: in vivo. A digest of the protocol:
as §2

The species named for data set [11] is Rattus norvegicus. Briefly: Terminal half-life in rat. It counts as functional, organism-based.
Another data set relates to Rhesus monkey. Put plainly: Reduction of collagen breakdown products in ovariectomized rhesus monkey dosed at 15, 3 and 0.6 mg/kg, po. Format: functional, Macaca mulatta. Also on record: scale not given: the % may be the effect or the level left. A digest of the protocol:
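OVX rhesus monkeys (mean age 15 y, 3 y post-surgery): vehicle 1% carboxymethylcellulose po qd 2 days, then compound po qd 8–11 days at 15, 3 or 0.6 mg/kg, then 3 days vehicle. Controls on vehicle for 13 days. 24-h urine collected pre-dose, during dosing and 10–17 days after; urinary NTx normalized to creatinine (nM/mM).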

The target in another data set is T1, Cathepsin K (Oryctolagus cuniculus, UniProt P43236).
T1 sequence (P43236 whole entry): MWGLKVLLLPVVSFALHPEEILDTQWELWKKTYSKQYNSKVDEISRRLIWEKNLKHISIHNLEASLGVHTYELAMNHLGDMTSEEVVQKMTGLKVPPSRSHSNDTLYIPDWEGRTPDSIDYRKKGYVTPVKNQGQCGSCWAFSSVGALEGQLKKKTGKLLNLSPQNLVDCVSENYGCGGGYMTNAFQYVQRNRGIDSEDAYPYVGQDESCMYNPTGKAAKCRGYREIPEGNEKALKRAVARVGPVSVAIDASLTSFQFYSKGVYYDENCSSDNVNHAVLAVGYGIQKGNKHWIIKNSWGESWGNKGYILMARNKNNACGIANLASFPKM
Put plainly: Inhibitory constant against rabbit cathepsin K using Z-Phe-Arg-AMC substrate. To be noted: read-out: Ki app.

Data set [12] in a line: Maximum concentration in rat administered with 20 mg/kg, po. Also on record: dose 20 mg/kg, route oral. The conditions noted are these: in vivo. It counts as ADME, organism-based.

Cathepsin S, sequence (P25774 whole entry): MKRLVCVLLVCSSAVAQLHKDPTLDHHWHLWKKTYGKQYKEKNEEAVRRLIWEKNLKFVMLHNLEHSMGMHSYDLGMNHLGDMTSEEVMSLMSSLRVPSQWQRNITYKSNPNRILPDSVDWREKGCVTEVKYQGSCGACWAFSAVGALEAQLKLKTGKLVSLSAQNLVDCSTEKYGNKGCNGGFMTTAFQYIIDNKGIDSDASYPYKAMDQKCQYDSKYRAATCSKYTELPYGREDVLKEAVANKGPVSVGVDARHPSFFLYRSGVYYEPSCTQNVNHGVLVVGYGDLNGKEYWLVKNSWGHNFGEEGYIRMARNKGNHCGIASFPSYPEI
Procathepsin L, sequence (P07711 whole entry): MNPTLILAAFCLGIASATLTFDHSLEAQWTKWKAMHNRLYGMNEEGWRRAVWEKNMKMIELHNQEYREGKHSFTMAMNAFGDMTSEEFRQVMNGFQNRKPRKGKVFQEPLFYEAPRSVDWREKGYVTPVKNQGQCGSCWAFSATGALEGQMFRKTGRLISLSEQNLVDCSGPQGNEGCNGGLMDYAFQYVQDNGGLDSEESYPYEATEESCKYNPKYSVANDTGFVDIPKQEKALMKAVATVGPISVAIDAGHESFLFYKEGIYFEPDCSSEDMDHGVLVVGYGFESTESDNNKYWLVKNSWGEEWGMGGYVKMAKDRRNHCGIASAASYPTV

Regarding `N#CCNC(=O)C1(NC(=O)c2ccc(-c3ccc(N4CCNCC4)cc3)cc2)CCCCC1`, the Ki was 420 nM at Cathepsin B, 7900 nM on Procathepsin L, 4900 nM at Cathepsin S and below 0.25 nM in [9]. In the data set on Osteoclast, this molecule had an IC50 of 77 nM. Moreover, the clearance in [1] amounted to 71 mL/min/kg. Further, the Vd in data set [2] is 7.23 L/kg. The molecule also had an MRT in the data set on Rattus norvegicus [3] of 1.73 h. Moreover, the T1/2 in the data set on Rattus norvegicus [4] worked out at 1.4 h; with Rattus norvegicus [7], 1.88 h. The molecule also came in with a Cmax in data set [5] of 500 nM. This molecule registered a bioavailability in the data set on Rattus norvegicus [6] of 21%. In the data set on Rattus norvegicus [8], the Tmax is 2 h.
In the case of `CC(C)(C)N1CCN(c2nc(-c3ccc(C(=O)NC4(C(=O)NCC#N)CCCCC4)cc3)cs2)CC1`, the Ki was determined as 910 nM at Cathepsin B, 8800 nM at Procathepsin L, 19000 nM at Cathepsin S and 0.29 nM in [9]. This molecule also came in with a half-inhibitory concentration (IC50) in the data set on Osteoclast of 1 nM. For the same molecule, in the data set on Rattus norvegicus [6], the bioavailability is 44%. Besides, in data set [10], the Cmax worked out at 800 nM. Besides, the T1/2 in the data set listed under Rattus norvegicus [11] stood at 1.67 h.
In the data set on Rhesus monkey, `CN1CCN(c2nc(-c3ccc(C(=O)NC4(C(=O)NCC#N)CCCCC4)cc3)cs2)CC1` had an Activity of 76%. Also, the Ki on Cathepsin K was found to be 0.5 nM; on Cathepsin B, 1000 nM; at Procathepsin L it was 6000 nM; at Cathepsin S, 47000 nM; in [9], 0.2 nM. The molecule further showed an IC50 in the data set on Osteoclast of 5 nM. Also, in the data set on Rattus norvegicus [6], the bioavailability came out at 68%. The molecule further showed a T1/2 in the data set filed under Rattus norvegicus [11] of 3.4 h. Further, the peak level in [12] (Cmax) was 1400 nM.
Regarding `N#CCNC(=O)C1(NC(=O)c2ccc(-c3csc(N4CCC(N5CCOCC5)CC4)n3)cc2)CCCCC1`, the Ki at Cathepsin B is 670 nM; at Procathepsin L, 16000 nM; on Cathepsin S it was 6400 nM; in [9], below 0.25 nM. In addition, in the data set with Osteoclast, the IC50 came to 3 nM. Besides, in the data set on Rattus norvegicus [6], the bioavailability is 48%. In [10], this molecule gave a Cmax of 1700 nM. For the same molecule, the T1/2 in the data set listed under Rattus norvegicus [11] came to 5.33 h.
Consider `N#CCNC(=O)C1(NC(=O)c2ccc(-c3csc(N4CCC(N5CCCCC5)CC4)n3)cc2)CCCCC1`, for which the Ki amounted to 690 nM on Cathepsin B, 8800 nM on Procathepsin L, 42000 nM at Cathepsin S and 0.45 nM in data set [9]. The same molecule showed a half-maximal inhibitory concentration (IC50) in the data set on Osteoclast of 3 nM. Moreover, the bioavailability in the data set with Rattus norvegicus [6] came out at 35%. The molecule further gave a Cmax in data set [10] of 360 nM. Moreover, in the data set filed under Rattus norvegicus [11], the T1/2 was 3.35 h.
Take `CN1CCCC(Oc2ccc(-c3ccc(C(=O)NC4(C(=O)NCC#N)CCCCC4)cc3)cc2)C1` (configuration not stated): the Ki at Cathepsin B was found to be 870 nM; at Procathepsin L it was 2300 nM; on Cathepsin S it was 13000 nM; in data set [9], 0.67 nM. Besides, the IC50 in the data set with Osteoclast amounted to 10 nM. The clearance in data set [1] stood at 104 mL/min/kg. In data set [2], the Vd amounted to 8.46 L/kg. In the data set with Rattus norvegicus [3], the MRT is 1.35 h. Moreover, the T1/2 with Rattus norvegicus [4] amounted to 1.5 h. For the same molecule, the Cmax in data set [5] was found to be 250 nM.

Broadly, the IC50 is the concentration that inhibits the measured activity by half. What is called clearance is the volume of plasma or blood freed of the substance per unit of time. As usually defined, the Cmax is the highest concentration seen after dosing.
